Data set [1] addresses T1, Sex hormone-binding globulin (Oryctolagus cuniculus, UniProt P15196).
T1 sequence (P15196 whole entry): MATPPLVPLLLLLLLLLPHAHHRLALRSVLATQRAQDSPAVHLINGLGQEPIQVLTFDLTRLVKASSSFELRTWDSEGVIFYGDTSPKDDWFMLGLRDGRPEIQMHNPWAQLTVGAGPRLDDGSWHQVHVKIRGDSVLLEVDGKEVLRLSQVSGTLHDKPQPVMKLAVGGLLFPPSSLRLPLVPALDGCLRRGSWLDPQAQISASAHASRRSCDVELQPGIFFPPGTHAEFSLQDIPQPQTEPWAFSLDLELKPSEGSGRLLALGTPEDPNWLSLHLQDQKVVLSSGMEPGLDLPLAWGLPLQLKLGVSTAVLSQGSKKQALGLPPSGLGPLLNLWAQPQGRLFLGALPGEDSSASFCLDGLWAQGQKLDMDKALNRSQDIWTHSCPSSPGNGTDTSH
The experiment in a line: Binding affinity to rabbit sex hormone binding globulin at 20 uCi after 60 mins by size-exclusion HPLC analysis. In kind it is ADME. To be noted: 1 h. In a few lines: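 Radioligand incubated 60 min with purified human SHBG or with human, rabbit or mouse serum. Size-exclusion HPLC (TSK3000): 0.1 M potassium phosphate/0.1 M Na2SO4 1:1 pH 6.8 for 20 min, then 0–40% CH3CN over 20 min, held 30 min, 0.7 mL/min.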
(In gel filtration, larger molecules generally elute earlier.)

Data set [2] relates to OVCAR-3. The experiment in a line: Cellular uptake in human OVCAR-3 cells expressing androgen receptor after 24 hrs. It counts as ADME, cell-based. Particulars: ovcar-3, 24 h. In a few lines:
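NIH:OVCAR-3 cells in complete RPMI-1640 exposed to the radioligand for 24 h (concentration series) or at 1.75 μCi/mL for set times; medium then replaced and cells cultured further 24–48 h; whole-cell and DNA uptake in cpm/cell.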

The subject of another data set is Stomach. The experiment in a line: Biodistribution in stomach of athymic NCr mouse xenografted with human OVCAR-3 cells assessed per gram of tissue at an average 39.5 uCi/dose, ip administered 9 days after tumor implantation as six fractionated doses every 4 days measured after 2 weeks of last dose by gamma counting. In kind it is ADME, organism-based. Particulars: in vivo, 336 h. In a few lines: (§1)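 OVCAR-3-bearing and healthy athymic mice given fractionated ip doses on the six-dose every-4-days schedule; tissues, tumor and lavaged cells γ-counted at necropsy, %ID/g; DNA-bound 125I in cells measured as cpm/cell.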

A short description of data set [3]: Biodistribution in small intestine of athymic NCr mouse xenografted with human OVCAR-3 cells assessed per gram of tissue at an average 39.5 uCi/dose, ip administered 9 days after tumor implantation as six fractionated doses every 4 days measured after 2 weeks of last dose by gamma counting. In kind it is ADME, organism-based. To be noted: in vivo, 336 h. In a few lines: as §1
A general note: In xenograft studies the graft and the host belong to different species.

The subject of another data set is LNCaP. The experiment in a line: Cytotoxicity against human LNCAP cells expressing androgen receptor assessed as drug level required to reduce viable cell count to 37% after 48 hrs. In kind it is functional. In a few lines:
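LNCaP human prostate cancer cells were grown for 48 h with the 125I-labelled compound in the medium, and cell survival was then determined. D37 was expressed as the extracellular concentration in μCi/mL.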

In data set [4] the target is T2, Sex hormone-binding globulin (Homo sapiens, UniProt P04278).
T2 sequence (P04278 whole entry): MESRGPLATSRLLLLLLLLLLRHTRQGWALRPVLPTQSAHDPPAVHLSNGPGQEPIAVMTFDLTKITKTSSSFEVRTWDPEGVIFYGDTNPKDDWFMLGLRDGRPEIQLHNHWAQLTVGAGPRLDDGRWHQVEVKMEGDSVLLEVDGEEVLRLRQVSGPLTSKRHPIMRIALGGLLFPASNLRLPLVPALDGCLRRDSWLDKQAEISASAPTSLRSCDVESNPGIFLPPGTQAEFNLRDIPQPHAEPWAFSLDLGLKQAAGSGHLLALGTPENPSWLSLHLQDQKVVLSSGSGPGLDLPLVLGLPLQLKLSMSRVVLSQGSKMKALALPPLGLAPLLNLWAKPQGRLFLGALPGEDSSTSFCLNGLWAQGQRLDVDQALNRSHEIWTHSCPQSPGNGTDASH
The experiment in a line: Binding affinity to human sex hormone binding globulin at 10 to 20 uCi/mL after 60 mins by instant thin layer chromatography. It counts as ADME. To be noted: 1 h.

The next data set addresses Albumin (Mus musculus, UniProt P07724). Kind of data set: Binding affinity to mouse serum albumin at 10 to 20 uCi/mL after 60 mins by size-exclusion HPLC analysis. In kind it is ADME. Particulars: isolated protein, 1 h. In a few lines: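 Radioiodinated compound incubated 60 min with human, rabbit or mouse serum, or with purified human SHBG. Aliquots analysed on a TSK3000 size-exclusion column: 0.1 M potassium phosphate/0.1 M Na2SO4 (1:1, pH 6.8) for 20 min, then 0–40% CH3CN over 20 min, held 30 min, 0.7 mL/min. Protein-bound versus free radioactivity read from the peaks.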

Data set [5] can be described thus: Stability in mouse serum assessed as intact compound remaining at 10 to 20 uCi/mL after 10 mins by size-exclusion HPLC analysis. In kind it is ADME, cell-free. To be noted: read-out: Stability. In a few lines:
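The compound was incubated in mouse serum, which lacks circulating SHBG. Aliquots were analysed on size-exclusion HPLC (TSK3000; phosphate/Na2SO4 buffer, pH 6.8, then an acetonitrile gradient). Extracts were analysed by C18 reversed-phase HPLC to measure intact compound remaining over time.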

Data set [6] can be described thus: Stability in human OVCAR-3 cells expressing androgen receptor assessed as compound degradation at 0.1 uCi/mL up to 4 hrs by silica gel instant thin layer chromatography. In kind it is ADME, cell-based. Particulars: read-out: Activity.
Data set [7] in a line: Stability in human OVCAR-3 cells expressing androgen receptor assessed as half life at 0.01 to 5 uCi/mL by silica gel instant thin layer chromatography. It counts as ADME, cell-based.
Data set [8] can be described thus: Biodistribution in uterus of athymic NCr mouse xenografted with human OVCAR-3 cells assessed per gram of tissue at 1.12 uCi, ip after 72 hrs by gamma counting. In kind it is ADME, organism-based. To be noted: in vivo.
The nature of data set [9]: Clearance in peritoneal cavity of athymic NCr mouse xenografted with human OVCAR-3 cells assessed as half life at 1.12 uCi, ip by gamma counting. It counts as ADME, organism-based. To be noted: in vivo. In a few lines:
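Peritoneal clearance measured in athymic NCr-nu/nu mice bearing intraperitoneal NIH:OVCAR-3 xenografts after an ip dose of the 125I compound. The peritoneal cavity was lavaged, and 125I was counted in the lavage and in the recovered tumor cells. Half-lives were estimated from the clearance curves.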

Data set [10] relates to OVCAR-3. Kind of data set: Antitumor activity against human OVCAR-3 cells xenografted in athymic NCr mouse assessed as number of nonadherent cancer cells in peritoneum at 180 uCi, ip administered 9 days after tumor implantation as six fractionated doses every 4 days measured after 2 weeks of last dose by gamma counting. In kind it is functional. In a few lines:
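OVCAR-3 ip xenografts in athymic mice; six fractionated ip doses every 4 days, total 180 μCi/mouse, with PBS or vehicle ip controls. Nonadherent tumor cells recovered by peritoneal lavage at necropsy, counted and pellet-weighed.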

Data set [11] in a line: Ratio of drug level in tumor to blood in athymic NCr mouse xenografted with human OVCAR-3 cells at 180 uCi, ip administered 9 days after tumor implantation as six fractionated doses every 4 days measured after 24 hrs by gamma counting. In kind it is ADME, organism-based. Particulars: tumour.
Data set [12] in a line: Ratio of drug level in tumor to liver in athymic NCr mouse xenografted with human OVCAR-3 cells at 180 uCi, ip administered 9 days after tumor implantation as six fractionated doses every 4 days measured after 48 hrs by gamma counting. It counts as ADME, organism-based. Particulars: in vivo.
The next data set has as its system Mus musculus. Kind of data set: Toxicity in ip dosed athymic NCr mouse assessed as change in body weight measured after 21 days. It counts as organism-based. To be noted: in vivo, 504 h.

Sequence of Albumin (P07724 whole entry): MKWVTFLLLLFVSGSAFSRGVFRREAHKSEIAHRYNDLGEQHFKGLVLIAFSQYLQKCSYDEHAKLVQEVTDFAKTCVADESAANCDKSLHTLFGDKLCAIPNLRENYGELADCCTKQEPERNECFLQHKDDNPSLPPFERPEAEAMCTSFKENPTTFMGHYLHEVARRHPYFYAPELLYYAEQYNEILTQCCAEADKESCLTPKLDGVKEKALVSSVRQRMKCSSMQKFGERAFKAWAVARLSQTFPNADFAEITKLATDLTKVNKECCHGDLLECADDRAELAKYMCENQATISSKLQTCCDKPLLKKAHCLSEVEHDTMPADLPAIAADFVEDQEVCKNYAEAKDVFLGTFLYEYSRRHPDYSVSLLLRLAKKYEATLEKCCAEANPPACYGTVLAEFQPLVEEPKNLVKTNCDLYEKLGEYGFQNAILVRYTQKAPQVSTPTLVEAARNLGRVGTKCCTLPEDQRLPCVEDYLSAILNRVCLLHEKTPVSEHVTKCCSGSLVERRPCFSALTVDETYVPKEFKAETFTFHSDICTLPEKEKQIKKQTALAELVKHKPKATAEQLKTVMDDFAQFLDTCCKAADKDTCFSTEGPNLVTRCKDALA

`C[C@]12CCC(=O)C[C@@H]1CC[C@@H]1[C@@H]2CC[C@]2(C)[C@@H](OC(=O)CCC(=O)O[C@H]3C[C@H](n4cc([125I])c(=O)[nH]c4=O)O[C@@H]3COP(=O)(O)O)CC[C@@H]12`: the Activity result in data set [1] is listed as “Active”; in the data set on LNCaP it was 1.7 uCi/ml. Also, the Drug uptake entry is recorded as “Dose-dependent effect” in the data set with OVCAR-3 [2], 0.009 %ID in the data set on Stomach and 0.011 %ID in data set [3].

The term half-life denotes the time needed for the level to fall by half in the phase considered. For `C[C@]12CCC(=O)C[C@@H]1CC[C@@H]1[C@@H]2CC[C@]2(C)[C@@H](OC(=O)CCC(=O)O[C@H]3C[C@H](n4cc([125I])c(=O)[nH]c4=O)O[C@@H]3CO)CC[C@@H]12`, the Activity result is “Active” in data set [4], “Not Active” at Albumin, 1250000000 in the data set with OVCAR-3 [10] and “Non-toxic” in the data set with Mus musculus. In [5], the remaining at 10 min was less than 1.5%. Further, the metabolised at 4 h, 0.1 uCi/mL in data set [6] is 60%. The half-life in [7] is 60 days. Besides, in data set [8], the Drug uptake worked out at 1 %ID. Besides, the t1/2 in data set [9] was 2.83 days. For the same compound, the Ratio in data set [11] stood at 64.7; in data set [12], 34.4.

For the origin of these results see ChEMBL document CHEMBL1155242, “Radiolabeled 5-iodo-3'-O-(17beta-succinyl-5alpha-androstan-3-one)-2'-deoxyuridine and its 5'-monophosphate for imaging and therapy of androgen receptor-positive cancers: synthesis and biological evaluation” (J Med Chem, 2009).
